The entries come from a sample that favours hits as a whole.
HUVEC prolif 384 – inhibitors of human endothelial cell proliferation. 1.1% of 86,000 active. viability, % at 10 µM (by protocol). HUVEC proliferation, CellTiter-Glo luminescence, 72 h; hits give low values. AID 648;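 active means viability at or below 30%; inactive means viability above 30%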;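 further: 100% = median luminescence of DMSO-only cell control wells on each plate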
Fibroblast inh – blocks proliferation of human lung fibroblasts; LL 47 human lung fibroblast viability, ATP luminescence; hits give low values; viability, % at 10 µM; 1.1% of 85,000 active;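 active means viability at or below 50% in the single dose screen; inactive means viability above 50%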;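 further: compound exposure lasted 72 h before the ATP readout; 100% = median luminescence of untreated cell-only wells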
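test system = LL 47 human lung fibroblasts | amount = 1,150 fibroblasts seeded per well | medium = 15% FBS in IMEM | times = overnight cell rest, 72 h compound treatment at 37 °C | measured by = CellTiter-Glo luminescence measuring cellular ATP | read-out = viability percentage against median untreated-cell control | benchmarks = cell-only wells, no compound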
bCat KO growth – beta-catenin-lacking colon tumor cell growth suppression; HCT116 beta-catenin knockout viability, CellTiter-Glo, 60 h; hits give low values; viability, % at 10 µM; 1.5% of 140,000 active; AID 818;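 active means viability at or under a set limit, the compound median less 4 SD, cut at about 6% in these data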;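 further: 0% = Hyamine 1622 control at 20 µM and 100% = untreated cell control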
H69AR inhibit – growth inhibitors of human H69AR lung tumor cells | AID 598 | H69AR lung tumor viability, ATP luminescence, 72 h; hits give low values | 6% of 85,000 active | viability, % at 10 µM;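 active means viability at or below 40%; inactive means viability above 40%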;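 further: multidrug resistant small cell line overexpressing MRP-1 efflux transporter; 100% = mean luminescence of untreated control wells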
HCT116 PTEN-null – growth suppressors of cells with PTEN tumor suppressor deletion. HCT116 PTEN-null viability, CellTiter-Glo, 60 h; hits give low values. viability, % at 10 µM. 1.2% of 140,000 active. AID 827;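 active means viability at or below a set limit, 4 SD under the median of all tested compounds, cut at about 3.7% in these data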;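 further: PTEN knockout HCT116 line with beta catenin targeted HCT116 as companion control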
Numbers without * were called inactive; / = no result given.

SMILES	HUVEC prolif 384	Fibroblast inh	bCat KO growth	H69AR inhibit	HCT116 PTEN-null
CCCN(CCC)CCNC(=O)C1c2ccccc2C(=O)N(CCOC)C1c1ccc(F)cc1 (stereo not drawn)	92.7	94.5	95.8	90.7	91.7
CC(C)(C)C(C(Oc1ccc(Cl)cc1)n1cncn1)n1nnnc1C(c1cccc(Cl)c1)N1CCCCC1 (stereo not drawn)	54.6	96.5	5.7*	12.2*	14.8
O=[N+]([O-])c1c(NCCCO)cc(Sc2ccc(Cl)cc2)c2nonc12	/	/	1.5*	/	1.2*
c1ccc(CCc2ccccc2-c2nc(-c3cccnc3)no2)cc1	102.8	87.5	73.2	89.9	66.3
COc1cccc(-c2nc(-c3ccccc3)no2)c1	97.1	92.7	73.3	65.6	74.1
COc1ccccc1NC(=S)NC1CCCCCC1	/	/	63.1	/	67.2
Clc1ccc2nnnc(-c3ccccc3)c2c1	/	/	3.7*	/	3.1*
CC(C)(C)N(NC(=O)Nc1ccc(Cl)c(Cl)c1)C(=O)c1ccccc1	/	/	8.6	/	3.4*
O=C(Nc1ccc(Nc2ccccc2)cc1)C(Cl)(Cl)Cl	/	/	19.3	/	24.0
CCc1ccc2nc(NC(=O)c3cc(C)on3)sc2c1	70.8	74.9	31.2	17.3*	24.5
C=CCn1c(SCC(=O)c2c(N)n(CCC)c(=O)n(C)c2=O)nc2sc(CC)cc2c1=O	83.0	46.5*	40.8	7.7*	35.6
Cc1cccc(-n2c(N)c(C(=O)NCCN3CCOCC3)c3nc4ccccc4nc32)c1	81.0	100.4	81.9	32.4*	77.8
Cc1noc(C)c1CSc1nc2ccccc2c(=O)n1-c1ccc(Cl)cc1	57.8	80.0	26.2	14.5*	23.5
CC(C)(C)c1nnc2sc(SCC(=O)c3cccs3)nn2c1=O	68.6	84.0	77.5	14.4*	92.8
COc1ccc(S(=O)(=O)Nc2ccccc2OC)cc1NC(=O)CC1CC2CCC1C2 (stereo not drawn)	/	/	55.3	/	62.9
NC(=O)c1ccc(N=Cc2ccc([N+](=O)[O-])s2)cc1	/	/	1.6*	/	1.3*
Cc1ccc(NC(=O)Cn2c(-c3ccc(F)cc3)cnc2SCC(=O)Nc2c(C)cccc2C)cc1	/	/	60.4	/	79.6
CCOC(=O)C1CCN(Cc2ccccc2C(F)(F)F)CC1	90.1	98.1	81.0	99.8	106.3
O=C(NCC1CCCO1)c1ccccc1 (stereo not drawn)	98.5	104.7	94.6	91.1	103.7
COc1ccc2c(c1OC)C(=O)N1c3ccccc3N=C(c3ccc([N+](=O)[O-])cc3)CC21 (stereo not drawn)	/	/	47.2	/	37.9
CCOc1cccc2cc(-c3nnc(NCc4ccco4)s3)c(=O)oc12	19.5*	52.6	82.3	3.7*	89.0
Cn1cc(C(=O)NCc2cccs2)c(=O)c2cc(S(=O)(=O)N3CCCC3)ccc21	/	/	90.5	/	89.4
COc1cc(/C=C(\C#N)C(=O)NC2CCCCC2C)ccc1OS(=O)(=O)c1ccc(C)cc1 (stereo not drawn)	/	/	0.8*	/	1.0*
N/C(Cc1ccc([N+](=O)[O-])cc1)=N\OC(=O)c1ccc(Br)cc1	/	/	96.9	/	87.0
O=C(N/N=C\c1c(O)ccc2ccccc12)c1ccc(Cn2cccn2)o1	/	/	5.6*	/	5.3
SMILES	HUVEC prolif 384	Fibroblast inh	bCat KO growth	H69AR inhibit	HCT116 PTEN-null
Cc1cccn2c(=O)c(C=NCc3ccco3)c(Nc3ccc(Cl)cc3)nc12	69.9	71.9	/	23.0*	/
CC(=O)N1CCN(CC(=O)Nc2ccccc2Sc2ccc(Cl)cc2)CC1	/	/	74.3	/	79.9
O=C(N1CCN(c2ccccn2)CC1)N1c2ccccc2Sc2ccccc21	26.1*	55.1	9.4	34.2*	12.8
c1ccc(-c2nnnc3ccccc23)cc1	/	/	59.9	/	78.0
Cc1ccc(-c2nnn(CC(=O)N(c3ccc(F)cc3)C(C(=O)NC3CCCC3)c3ccco3)n2)o1 (stereo not drawn)	83.6	109.2	96.1	95.7	101.0
CC(C)c1nc(SCC(=O)N2CCCC2)c2ccccc2n1	84.5	81.9	72.0	29.0*	75.1
N#Cc1c(Cl)nc(N/N=C/c2ccccc2)c(Cl)c1Cl	/	/	2.8*	/	1.6*
Cc1ccc(CNC(=O)C(Cc2ccccc2)NS(=O)(=O)c2ccc(Br)s2)cc1 (stereo not drawn)	/	/	77.2	/	70.6
O=C(NCCc1ccccc1)C(=O)c1c(-c2ccccc2)[nH]c2ccccc12	/	/	76.9	/	68.7
O=c1c2ccccc2nc(-c2ccco2)n1Cc1ccccc1	78.7	86.5	91.3	73.3	88.8
CCOC(=O)c1cnc(-n2nc(C)cc2C)nc1N(CC)CC	99.4	87.3	58.8	36.1*	83.8
Oc1ccc2ccccc2c1/C=N/Nc1nnc(-c2ncc[nH]2)c2ccccc12	/	/	4.9*	/	2.1*
COc1ccc(Cn2nnnc2CN(Cc2cc3cc(C)ccc3[nH]c2=O)C2CCCC2)cc1	78.0	88.6	65.7	51.4	53.8
CCC(C)n1ncn(-c2ccc(N3CCN(c4ccc(O)cc4)CC3)cc2)c1=O (stereo not drawn)	/	/	77.4	/	70.2
Cc1cc(C)c2nc(N3CCCN(C(=O)c4ccco4)CC3)c(C#N)cc2c1	97.7	97.0	11.2	34.6*	7.9
Cc1ccc(NC(=O)c2ccc(Cn3cc([N+](=O)[O-])cn3)cc2)c(C)c1	/	/	87.1	/	84.8
CC1CCCC(C)N1S(=O)(=O)c1ccc(S(=O)(=O)NCc2ccccc2)cc1 (stereo not drawn)	89.7	45.5*	58.3	36.0*	41.1
COc1ccc2c(c1)c(=O)oc1c(C)c3occ(C)c3cc12	115.5	101.7	/	34.6*	/
COc1ccc(/C=C2\CN(Cc3ccccc3)C/C(=C\c3ccc(OC)cc3)C2=O)cc1	/	/	1.7*	/	1.6*
O=C(CNC(=O)c1ccc(Br)o1)Nc1cccc(-c2cnc3ccccc3n2)c1	82.8	98.3	81.5	25.4*	84.9
Clc1ncnc2scc(-c3ccc(Br)cc3)c12	/	/	90.2	/	89.6
Cc1cc(C)cc(OCC(=O)N2N=C(C(F)(F)F)CC2(O)C(C)(C)C)c1 (stereo not drawn)	91.3	97.8	88.7	33.5*	90.0
N/C(=N\OC(=O)c1ccc2ccccc2c1)c1cccc([N+](=O)[O-])c1	/	/	6.2	/	4.8
Cc1cccc(NC(=O)CSc2nc3ccccc3o2)c1	/	/	90.7	/	100.2
CCOc1ccc2nc(NS(=O)(=O)Cc3ccccc3)sc2c1	51.9	61.6	10.9	20.6*	14.1
CCOCCCNC(=O)C1CCN(S(=O)(=O)c2c(C)noc2/C=C\c2ccc(OC)cc2)CC1	79.9	93.8	/	37.1*	/
C=CCn1c(SCC(=O)c2c(N)n(C)c(=O)n(C)c2=O)nc2sc(C)c(C)c2c1=O	/	/	98.6	/	94.0
C#CCSc1nnc(CSc2nc3ccccc3s2)n1-c1ccccc1	80.0	89.1	81.0	3.0*	83.0
Cc1nc2nc(C)c(CCC(=O)O)c(C)n2n1	97.9	104.4	109.3	95.9	101.9
